From PubChem BioAssay
Thrombin inh: human alpha-thrombin inhibitors, primary screen, counter-screen for coagulation protease inhibitor project, biochemical, 1536-well, fluorogenic AMC substrate. Prothrombin (Homo sapiens), P00734. Boc-VPR-AMC fluorogenic substrate cleavage. inhibition, % at 5 µM. actives 0.26% (n = 220,000);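 active = inhibition at or above 40%; inactive = inhibition below 40%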;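 also: 0% = enzyme with no compound and 100% = wells without enzyme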
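Material: human alpha-thrombin enzyme / Medium: pH 7.5 Tris (50 mM) with NaCl 150 mM, Tween 20 0.05% / Compound: single-point dosing at 5 µM, 0.2% DMSO / Incubation: enzyme reaction carried out at room temperature / Detection: AMC fluorescence, 355/460 nm / Read-out basis: percent inhibition scaled between no-compound controls and no-enzyme blanks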
FXIa inh: human FXIa protease inhibitors, primary screen, biochemical, 1536-well; actives 0.14% (n = 220,000); Coagulation factor XI (Homo sapiens), P03951; AID 798, 2007; inhibition, % at 5 µM; purified FXIa, Boc-Glu-Ala-Arg-AMC fluorogenic substrate;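 active = inhibition of at least 40%; inactive = inhibition below 40%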;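 also: fluorescence of freed AMC excited at 355 nm; 0% = enzyme without compound and 100% = no enzyme blank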
Target sequence (P03951 19-387 limits assumed): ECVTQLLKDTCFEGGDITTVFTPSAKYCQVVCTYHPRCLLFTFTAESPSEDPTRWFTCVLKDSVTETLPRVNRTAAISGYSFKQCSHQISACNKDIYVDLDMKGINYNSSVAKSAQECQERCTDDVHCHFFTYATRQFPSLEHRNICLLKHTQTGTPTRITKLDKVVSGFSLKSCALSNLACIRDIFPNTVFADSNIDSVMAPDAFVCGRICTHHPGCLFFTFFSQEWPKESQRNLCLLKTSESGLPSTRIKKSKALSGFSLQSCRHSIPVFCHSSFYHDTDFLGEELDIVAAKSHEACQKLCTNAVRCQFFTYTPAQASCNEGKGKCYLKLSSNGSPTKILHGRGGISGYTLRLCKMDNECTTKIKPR
Target sequence (P03951 388-625 limits assumed): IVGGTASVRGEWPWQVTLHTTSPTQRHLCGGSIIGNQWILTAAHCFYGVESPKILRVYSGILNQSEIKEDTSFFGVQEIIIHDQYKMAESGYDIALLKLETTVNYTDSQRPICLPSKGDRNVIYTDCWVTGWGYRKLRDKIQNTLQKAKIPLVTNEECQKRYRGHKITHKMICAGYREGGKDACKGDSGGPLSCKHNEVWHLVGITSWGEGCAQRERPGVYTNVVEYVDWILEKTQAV
KLK5 inh: human KLK5 protease inhibitors, primary screen, biochemical, 1536-well; recombinant hK5, fluorogenic AMC substrate cleavage; actives 0.59% (n = 210,000); inhibition, % at 5 µM; Kallikrein-5 (Homo sapiens), Q9Y337;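 active = inhibition of 40% or more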;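 also: 0% = enzyme controls without compound and 100% = no-enzyme blanks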
EP2 modulator: EP2 receptor modulators, cAMP readout, primary screen, cell-based, HTRF cAMP, PGE2 stimulation | Prostaglandin E2 receptor EP2 subtype (Homo sapiens), P43116 | EP2-expressing cells, cAMP HTRF FRET, PGE2 co-stimulation | induction, % at 25 µM | actives 0.83% (n = 260,000);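 active = compounds whose cAMP rise, as percent of the full-agonist control response, exceeds 60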;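 also: rat C6 glioma line stably carrying human EP2 under a CMV promoter; the protocol text gives 20 µM as final concentration; 100% = response of wells given 1 µM PGE2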
FXIIa inh 1536: human FXIIa protease inhibitors, primary screen, biochemical, 1536-well. Coagulation factor XII (Homo sapiens), P00748. AID 800, 2007. actives 0.3% (n = 220,000). purified FXIIa, Boc-QGR-AMC fluorogenic substrate, 2 h. inhibition, % at 5 µM; in the data active = inhibition above about 40%;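 also: 0% = enzyme with no compound and 100% = blank without enzyme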
EP2 antag: human EP2 receptor antagonists, primary screen, TR-FRET cAMP, C6 glioma cells | Prostaglandin E2 receptor EP2 subtype (Homo sapiens), P43116 | C6 glioma cells expressing human EP2; cells stimulated with saturating PGE2 | inhibition, % at 25 µM | actives 0.52% (n = 260,000) | AID 1422, 2008;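 active = percent inhibition above 40 after rounding to a whole number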;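 also: rat C6 glioma host cells with rolipram phosphodiesterase inhibitor present; the protocol text gives 20 µM as final concentration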
Starred values were filed as active, the others as inactive; x = no result given. A selection: hits, their analogues and other compounds. The true share with any hit is near 2.1%.

SMILES | Thrombin inh | FXIa inh | KLK5 inh | EP2 modulator | FXIIa inh 1536 | EP2 antag
O=C1CC(Sc2ccc(Cl)cc2)C(=O)N1c1ccc2c(c1)OCCO2 (stereo unspecified) | 37 | 44* | 53* | -14 | 17 | 10
Cc1ccccc1Oc1ncnc2oc(-c3ccccc3)cc12 | 34 | 7 | 59* | 24 | 22 | 9
Cc1ccc(S(=O)(=O)CCN2C=CC(C(F)(F)F)=NCC2)cc1 | 4 | 21 | 34 | 9 | 41* | 15
O=C(NCc1ccccc1)c1ccc(Cl)nc1 | 24 | 45* | 29 | 5 | 32 | 9
COC(Cn1c(C)c(C(C)=O)c(C(C)=O)c1C)OC | 2 | 24 | 1 | 14 | 48* | x
COc1ccc2cc(C(c3nnnn3C3CCCCC3)N3CCCC4(CCCCC4)C3)c(=O)[nH]c2c1 (stereo unspecified) | x | x | x | 27 | x | 5
Cc1cc2oc(C(=O)N3CCN(C4CCCCC4)C(=O)C3)cc(=O)c2cc1C | x | x | x | -20 | x | 8
C=CCn1c(SCc2ccc(OC)cc2)nnc1-c1cccnc1 | 22 | 3 | 50* | 10 | 8 | 9
COC(=O)c1c(-c2ccc(F)cc2)csc1NC(=O)c1ccco1 | -4 | -2 | 6 | 44 | 2 | 12
CO/N=C\C(=N\Nc1ccc(OC)cc1)C(=O)c1ccccc1 | 2 | 5 | 3 | 62* | 16 | 11
O=C(CCC(=O)N/N=C/c1ccc(Br)s1)NCc1ccccc1 | 29 | 10 | 20 | 6 | 44* | 0
Cc1ccc(-c2ccc(SC(C)C(N)=O)nn2)cc1 (stereo unspecified) | x | x | x | -80 | x | 8
COCCN1C(=O)C(=O)/C(=C(\O)c2ccc(Cl)cc2)C1c1ccc(O)c(OC)c1 (stereo unspecified) | x | x | x | 2 | x | 7
COc1ccc(C2CC(=O)C3=C(C2)NC(C)=C(C(=O)OC2CCCC2)C3c2ccc(C)o2)cc1OC (stereo unspecified) | x | x | x | -6 | x | 40*
CCC(C)NC(=O)C1CC(c2ccccc2O)=NO1 (stereo unspecified) | x | x | x | 2 | x | 13
CN(C)c1ncnc2c1ncn2C1OC(CO)C(O)C1O (stereo unspecified) | -4 | -3 | -5 | -1 | 10 | 15
Cc1ccc(-n2nnnc2SCC(=O)NC(C)(C)C)cc1C | x | x | x | -27 | x | 12
COC(=O)c1cccc(S(=O)(=O)N(Cc2ccco2)Cc2cc3cc(C)c(C)cc3[nH]c2=O)c1 | x | x | x | -33 | x | 8
CC(C(=O)NCc1ccccn1)N1C(=O)c2ccccc2C1=O (stereo unspecified) | 104* | 18 | 34 | -16 | 13 | -4
CC1=C(C(=O)Nc2ccccc2)C(c2ccc(O)cc2)N2C(=O)CSC2=N1 (stereo unspecified) | 43* | 7 | 37 | 10 | 16 | 6
CN(C)Cc1ccccc1Sc1ccccc1Br | -2 | 9 | -13 | 33 | 13 | 11
COc1ccc(OC)c(C2CC(c3ccc(OC)c(OC)c3)=NN2C(C)=O)c1 (stereo unspecified) | x | x | x | 14 | x | 9
N#CCSc1nccc(-c2cc(Cl)sc2Cl)n1 | -2 | 1 | -13 | 45 | 19 | 13
Cc1ccccc1OCC(=O)Nc1ccc2c(c1)OCCO2 | -6 | -1 | -5 | -6 | 0 | 5
Cc1ccc(C)c(S(=O)(=O)N2CCCOC2CNC(=O)C(=O)NCc2cccnc2)c1 (stereo unspecified) | 13 | -8 | 43* | 10 | 34 | 3
SMILES | Thrombin inh | FXIa inh | KLK5 inh | EP2 modulator | FXIIa inh 1536 | EP2 antag
Cn1c(=O)c2c(nc(SCC(=O)N3c4ccccc4CCc4ccccc43)n2C)n(C)c1=O | 1 | -5 | -10 | 19 | 11 | -4
O=C(N/N=C/c1c[nH]c2ccccc12)c1cc(-c2cccc3ccccc23)n[nH]1 | 43* | 7 | 25 | -3 | -4 | 12
CCn1c2ccccc2n2c(=O)n(CC(=O)N3CCCC4CCCCC43)nc12 (stereo unspecified) | x | x | x | -65 | x | 7
O=[N+]([O-])c1ccc(NC(=S)NCCc2ccccc2)cc1 | 4 | 6 | -18 | -76 | 17 | 19
COc1ccc(CNc2c3c(nc4nnnn24)CCCC3)cc1OC | x | x | x | -22 | x | 14
CN1CCCC1CCNc1ccc2sc3ccccc3c(=O)c2c1 (stereo unspecified) | x | x | x | x | x | 44*
Cn1c(=O)[nH]c(=O)c2c1nc(N1CCCC1)n2CC(=O)c1ccccc1 | x | x | x | 14 | x | 12
Cc1noc(C)c1C(=O)N[C@@H](Cn1nnc2ccccc21)C(C)C | x | x | x | -26 | x | 7
CC(=O)NC(=S)Nc1cc(C(F)(F)F)ccc1N1CCOCC1 | -1 | 6 | -8 | 27 | 7 | 7
CCNc1c2c3c(cccc3n(C)c1=O)C(=O)c1ccccc1-2 | 2 | -4 | -3 | 56 | 16 | 2
Cc1cccc(NC(=O)CSCc2c(C)noc2C)c1C | 0 | 35 | 8 | 14 | 56* | 8
O=C(NCc1ccccc1)c1sc(=S)n2c1[nH]c(=O)c1ccccc12 | 25 | 16 | 43* | -46 | 16 | 9
Cc1ccnc(NC(=O)C2CCCN(S(=O)(=O)c3cnc[nH]3)C2)c1 (stereo unspecified) | 70* | -10 | 15 | 39 | -8 | 16
CC(=O)Nc1ccc(S(=O)(=O)Nc2nc3ccccc3nc2-n2ccc(=NC(=O)c3ccccc3)cc2)cc1 | -7 | -2 | 2 | -15 | 5 | 6
COC(C[C@H](O)C[C@@H](O)[C@H](C)OCc1ccccc1)OC | -3 | 26 | 17 | 7 | 46* | 13
CN(C)c1ncnc2c1ncn2CCn1cnc2c(N(C)C)ncnc21 | x | x | x | 29 | x | 46*
Cc1c(-c2cccs2)[n+](=O)c2c(n1[O-])CCC2 | 40* | 17 | 60* | -8 | 34 | 15
CCOC(=O)c1sc2ccc(S(=O)(=O)N3CCOCC3)cc2c1N | 38 | 5 | 56* | -27 | 10 | 7
CCCn1c(=O)[nH]c(=O)c2c1nc(-c1ccc(OC(F)F)c(OC)c1)n2CCOC | -5 | -4 | -8 | 9 | 1 | 10
COc1ccc(S(=O)(=O)N2CCCCC2)cc1NC(=O)CN(C)C1CCCCC1 | x | 30 | 19 | 7 | 49* | 3
